Data on four compounds can be found in ChEMBL document CHEMBL2163230, “Identification of a glutathione peroxidase inhibitor that reverses resistance to anticancer drugs in human B-cell lymphoma cell lines” (Bioorg Med Chem Lett, 2012).

pIC50: −log10 of the molar value. Calls of active or inactive are those of the source. The rule behind the calls is not given here.

Assay [1] can be described thus: Cytotoxicity against human GUMBUS cells after 72 hrs by MTT assay. Format: functional, cell-based. The method, boiled down: (§1)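 Cells from two patients with chemotherapy-resistant non-Hodgkin B-cell lymphoma. Resistant sublines were made by exposure to methotrexate, etoposide, cisplatin or bortezomib in culture over 2–3 months. Microtiter MTT assay, giving the IC50 as mean ± SD of 3 or more independent experiments. Drugs were tested alone and with co-incubation with 25 µM inhibitor.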
(Tetrazolium assays rely on reduction of a dye to a coloured formazan, in cell work by metabolically active cells.)

The nature of assay [2]: Cytotoxicity against human DOGUM cells after 72 hrs by MTT assay. It counts as functional, cell-based. The method, boiled down:
as §1

Assay [3] in a line: Cytotoxicity against human methotrexate-resistant DOGUM cells after 72 hrs by MTT assay. It counts as functional, cell-based. The method, boiled down: as §1
Assay [4] in a line: Cytotoxicity against human methotrexate-resistant GUMBUS cells after 72 hrs by MTT assay. It counts as functional, cell-based. The method, boiled down: as §1
The target in assay [5] is T1, Glutathione reductase, mitochondrial (Homo sapiens) (UniProt P00390).
T1 sequence (whole entry): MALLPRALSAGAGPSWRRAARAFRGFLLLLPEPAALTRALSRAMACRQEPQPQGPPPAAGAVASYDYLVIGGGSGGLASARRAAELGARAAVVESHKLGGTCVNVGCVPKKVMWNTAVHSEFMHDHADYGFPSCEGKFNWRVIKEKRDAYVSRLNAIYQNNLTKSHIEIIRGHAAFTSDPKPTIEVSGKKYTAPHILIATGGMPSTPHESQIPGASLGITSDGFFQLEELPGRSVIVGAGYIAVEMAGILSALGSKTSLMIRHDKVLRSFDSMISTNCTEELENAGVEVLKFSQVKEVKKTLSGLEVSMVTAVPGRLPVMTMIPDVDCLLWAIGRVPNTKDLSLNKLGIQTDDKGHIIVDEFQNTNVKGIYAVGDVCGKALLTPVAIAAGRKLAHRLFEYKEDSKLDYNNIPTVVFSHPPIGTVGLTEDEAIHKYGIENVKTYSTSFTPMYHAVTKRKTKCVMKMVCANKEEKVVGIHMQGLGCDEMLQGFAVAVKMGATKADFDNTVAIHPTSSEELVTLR
The experiment in a line: Inhibition of glutathione reductase up to 200 uM. The method, boiled down:
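Specific glutathione reductase assay (earlier method), compound tested at up to 200 µM.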

Assay [6] has as its target T2, Glutathione peroxidase 1 (Homo sapiens) (UniProt P07203).
T2 sequence (whole entry): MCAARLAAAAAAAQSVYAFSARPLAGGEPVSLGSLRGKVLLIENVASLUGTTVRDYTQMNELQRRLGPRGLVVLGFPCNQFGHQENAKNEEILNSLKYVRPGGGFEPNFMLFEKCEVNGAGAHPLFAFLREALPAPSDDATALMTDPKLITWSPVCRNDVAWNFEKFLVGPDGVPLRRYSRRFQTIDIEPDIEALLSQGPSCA
Particulars: 250 uM.

Assay [7] has as its target T2, Glutathione peroxidase 1 (Homo sapiens). As to conditions: 50 uM.
Another assay deals with T3, Glutathione peroxidase 1 (Homo sapiens, UniProt P07203).
T3 sequence (P07203 whole entry): T2 sequence (whole entry)
The experiment in a line: Inhibition of GPx1 using gultathione as substrate by glutathione reductase-coupled assay. The method, boiled down:
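GPx activity read as NADPH consumption at 340 nm. GPx oxidizes GSH to GSSG with H2O2 as co-substrate, and glutathione reductase reduces GSSG back to GSH. Earlier method, adapted to 96-well format. 0.1% Triton X-100 in all incubations to prevent compound precipitation. Docking used bovine erythrocyte GPx1.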

Assay [8] in a line: Cytotoxicity against human bortezomib-resistant GUMBUS cells after 72 hrs by MTT assay. It counts as functional, cell-based. The method, boiled down: as §1
Assay [9] can be described thus: Resistance ratio of IC50 for human bortezomib-resistant GUMBUS cells to IC50 for human GUMBUS cells. It counts as functional.
Assay [10] can be described thus: Cytotoxicity against human bortezomib-resistant DOGUM cells after 72 hrs by MTT assay. Format: functional, cell-based. The method, boiled down:
as §1

Assay [11] can be described thus: Resistance ratio of IC50 for human bortezomib-resistant DOGUM cells to IC50 for human DOGUM cells. Format: functional.
A short description of assay [12]: Cytotoxicity against human etoposide-resistant GUMBUS cells after 72 hrs by MTT assay. It counts as functional, cell-based. The method, boiled down: as §1
The nature of assay [13]: Resistance ratio of IC50 for human etoposide-resistant DOGUM cells to IC50 for human DOGUM cells. It counts as functional.
Assay [14] in a line: Resistance ratio of IC50 for human etoposide-resistant GUMBUS cells to IC50 for human GUMBUS cells. Format: functional.
Assay [15] in a line: Cytotoxicity against human etoposide-resistant DOGUM cells after 72 hrs by MTT assay. Format: functional, cell-based. The method, boiled down: as §1

For the compound `CN(Cc1cnc2nc(N)nc(N)c2n1)c1ccc(C(=O)N[C@@H](CCC(=O)O)C(=O)O)cc1` [METHOTREXATE], the pIC50 is 7.62 in [1], 7.08 in [2], 6.47 in assay [3] and 6.27 in [4].

Take `Cc1nccn1CC(=O)N/N=C/c1ccc(O)cc1`: the inhibition entry in assay [5] and in assay [6] was “inactive” in each case. Also, the inhibition in assay [7] was 15%. Moreover, the pIC50 against Glutathione peroxidase 1 is 3.77.

Regarding `CC(C)C[C@H](NC(=O)[C@H](Cc1ccccc1)NC(=O)c1cnccn1)B(O)O` [BORTEZOMIB], the negative-log IC50 (pIC50) in assay [8] is 7.46; in assay [1], 8.22; in assay [10], 8.15; in assay [2] it was 8.70. Moreover, the “Ratio IC50” value in assay [9] is reported as 6; in [11], 4.

Take `COc1cc([C@@H]2c3cc4c(cc3[C@@H](O[C@@H]3O[C@@H]5CO[C@@H](C)O[C@H]5[C@H](O)[C@H]3O)[C@H]3COC(=O)[C@H]23)OCO4)cc(OC)c1O` [ETOPOSIDE]: the pIC50 in [12] is 6.24; in assay [1] it was 7.38; in assay [2] it was 7.12; in assay [15], 6.55. Moreover, the “Ratio IC50” value is on record as 4 in [13] and 13 in assay [14].

One may read the pIC50 as the IC50 on a negative log10 scale, so that one unit is a factor of ten. Low readings indicate a large IC50, high ones a small IC50. Usually inhibition stands for the change of the read-out against control, counted positive when it falls.
